Here are results for one compound from ChEMBL document CHEMBL5357066, “Development of Novel Membrane Disrupting Lipoguanidine Compounds Sensitizing Gram-Negative Bacteria to Antibiotics” (ACS Med Chem Lett, 2024).

Series [1] has as its system Cell membrane. The experiment in a line: Induction of outer membrane permeabilization in Pseudomonas aeruginosa PAO1 assessed as increase fluorescence intensity by measuring NPN uptake factor measured immediately for 2 hrs by fluorescence based analysis. The series is classed as subcellular. In outline:
(§1)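 NPN outer-membrane uptake. Overnight TSB cultures (37 °C, 200 rpm) were subcultured 1:20 for 2 h to mid-log, washed, and resuspended in 5 mM HEPES with 5 mM glucose, pH 7.2. Cells were mixed with assay buffer containing 10 µM NPN, then with compound, polymyxin B (positive control) or buffer. Fluorescence (ex 350, em 420 nm) was monitored immediately for 2 h.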

Series [2] deals with Klebsiella pneumoniae. Briefly: Synergistic antibacterial activity against Klebsiella pneumoniae M6 assessed as reduction in rifampicin MIC at 8 to 32 microg/ml incubated for overnight by microbroth dilution checkerboard assay. The series is classed as functional, organism-based. Conditions: dose 8-32 µg/ml. In outline: (§2)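 Broth microdilution in Tryptic Soy Broth, with rifampicin in a 2-fold dilution series combined with the second agent. Bacteria were grown overnight in TSB, back-diluted, then incubated with the compounds overnight at 37 °C. MIC was taken as the lowest concentration with no visible growth (<0.1 OD600).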

Series [3] deals with Pseudomonas aeruginosa. Briefly: Potentiation of doxycycline induced antibacterial activity against Pseudomonas aeruginosa PAO1. The series is classed as functional, organism-based.
In series [4] the test system is Acinetobacter baumannii. Briefly: Synergistic antibacterial activity against Acinetobacter baumannii ATCC 17978 assessed as reduction in rifampicin MIC at 32 microg/ml incubated for overnight by microbroth dilution checkerboard assay. The series is classed as functional, organism-based. Conditions: dose 32.0 µg/ml. The method, boiled down:
(§3)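 Checkerboard microdilution under MIC conditions (TSB, overnight, 37 °C). Two-fold series of each agent were combined on one plate before bacteria were added, and single-agent MICs were measured on the same plate. FIC = sum of combination MIC/alone MIC for each agent, taken from the most synergistic well. Three independent repeats, mean ± SD. ≤0.5 was taken as strong synergy and 0.5–<1 as weak.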

Series [5] concerns Klebsiella pneumoniae. Briefly: Potentiation of doxycycline induced antibacterial activity against Klebsiella pneumoniae NCTC 13368. The series is classed as functional, organism-based.
The subject of series [6] is Pseudomonas aeruginosa. The experiment in a line: Synergistic antibacterial activity against Pseudomonas aeruginosa PAO1 assessed as reduction in rifampicin MIC at 8 to 32 microg/ml incubated for overnight by microbroth dilution checkerboard assay. It is filed as functional, organism-based. The following applies: dose 8-32 µg/ml. In outline: as §2
The subject of series [7] is Klebsiella pneumoniae. Briefly: Potentiation of doxycycline induced antibacterial activity against Klebsiella pneumoniae M6. The series is classed as functional, organism-based.
The nature of series [8]: Toxicity in Galleria mellonella larvae assessed as reduction in animal survival at 10 to 50 mg/kg measured for 120 hrs. The series is classed as organism-based. The following applies: in vivo, dose 10-50 mg/kg. In outline:
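Wax moth larvae, assumed 300 mg mean weight with 50 µL haemolymph, 10 per group. Each was injected via the front proleg with 10 µL of compound at 50, 20 or 10 mg/kg, or PBS only. Larvae were held at 37 °C for 5 days and scored live/dead every 24 h; dead meant no response to physical stimuli.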

Series [9] concerns Escherichia coli. The experiment in a line: Potentiation of doxycycline induced antibacterial activity against Escherichia coli NCTC 12923. The series is classed as functional, organism-based.
Series [10] has as its system Klebsiella pneumoniae. Briefly: Synergistic antibacterial activity against Klebsiella pneumoniae NCTC 13368 assessed as fractional inhibitory concentration index incubated for overnight in presence of rifampicin by microbroth dilution checker board assay. It is filed as functional. The method, boiled down:
as §3
(In general: In broth dilution the organism is exposed to a series of concentrations in liquid medium.)

Series [11] relates to Cell membrane. Briefly: Induction of outer membrane permeabilization in Klebsiella pneumoniae NCTC 13368 assessed as increase fluorescence intensity by measuring NPN uptake factor measured immediately for 2 hrs by fluorescence based analysis. It is filed as subcellular. In outline:
as §1

For series [12], the system named is Pseudomonas aeruginosa. The experiment in a line: Potentiation of doxycycline induced antibacterial activity against Pseudomonas aeruginosa NCTC 13437. The series is classed as functional, organism-based.
Series [13] relates to Pseudomonas aeruginosa. The experiment in a line: Synergistic antibacterial activity against Pseudomonas aeruginosa NCTC 13437 assessed as reduction in rifampicin MIC at 8 to 32 microg/ml incubated for overnight by microbroth dilution checkerboard assay. The following applies: dose 8-32 µg/ml. The series is classed as functional, organism-based. In outline:
as §2

Series [14] relates to Cell membrane. Briefly: Induction of outer membrane permeabilization in Pseudomonas aeruginosa NCTC 13437 assessed as increase fluorescence intensity by measuring NPN uptake factor measured immediately for 2 hrs by fluorescence based analysis. The series is classed as subcellular. The method, boiled down: as §1
Series [15] concerns Klebsiella pneumoniae. Briefly: Synergistic antibacterial activity against Klebsiella pneumoniae NCTC 13368 assessed as reduction in rifampicin MIC at 8 to 64 microg/ml incubated for overnight by microbroth dilution checkerboard assay. Conditions: dose 8-64 µg/ml. The series is classed as functional, organism-based. In outline: as §3
The subject of series [16] is Pseudomonas aeruginosa. Briefly: Synergistic antibacterial activity against Pseudomonas aeruginosa NCTC 13437 assessed as fractional inhibitory concentration index incubated for overnight in presence of rifampicin by microbroth dilution checker board assay. It is filed as functional. In outline:
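Checkerboard microdilution in Tryptic Soy Broth, run like the MIC assay. Overnight TSB cultures were back-diluted to OD 0.01 and added 1:1 to the combined two-fold series of both agents, then incubated overnight at 37 °C. Growth/no-growth was called at <0.1 OD600. MICs alone were read on the same plates. FIC index came from the most synergistic well; three independent repeats, mean ± SD.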

In series [17] the test system is Cell membrane. The experiment in a line: Induction of outer membrane permeabilization in Escherichia coli NCTC 12923 assessed as increase fluorescence intensity by measuring NPN uptake factor measured immediately for 2 hrs by fluorescence based analysis. It is filed as subcellular. In outline: as §1
Series [18] concerns Escherichia coli. Briefly: Synergistic antibacterial activity against Escherichia coli NCTC 12923 assessed as reduction in rifampicin MIC at 32 microg/ml incubated for overnight by microbroth dilution checkerboard assay. Conditions: dose 32.0 µg/ml. The series is classed as functional, organism-based. The method, boiled down:
as §3

In series [19] the test system is Acinetobacter baumannii. Briefly: Synergistic antibacterial activity against Acinetobacter baumannii AYE assessed as reduction in rifampicin MIC at 32 microg/ml incubated for overnight by microbroth dilution checkerboard assay. The following applies: dose 32.0 µg/ml. It is filed as functional, organism-based. In outline: as §3

Calls of active or inactive are those of the source. The rule behind the calls is not given here.

As to `CCCCCCCCCCNC(=N)NCCCCN`, the Activity is greater than 1 with Cell membrane [1]; “Non-Toxic” in series [8]; greater than 1 in the series on Cell membrane [11]; greater than 1 in the series on Cell membrane [14]; greater than 1 in the series on Cell membrane [17]. In addition, the outcome in the series on Klebsiella pneumoniae [2], with Pseudomonas aeruginosa [3], with Acinetobacter baumannii [4], in the series with Klebsiella pneumoniae [5], in the series with Pseudomonas aeruginosa [6] and with Klebsiella pneumoniae [7] was Active. The result in the series with Escherichia coli [9], with Pseudomonas aeruginosa [12], in the series with Pseudomonas aeruginosa [13], with Klebsiella pneumoniae [15], in the series on Escherichia coli [18] and with Acinetobacter baumannii [19] was Active. For the same compound, the figures for the “fractional inhibitory concentration index (FICI)” value in the series on Klebsiella pneumoniae [10] and in the series on Pseudomonas aeruginosa [16] were 0.1 and 0.15, respectively.
